Experimental findings from PubChem BioAssay AID602222 (Southern Research Specialized Biocontainment Screening …, 2012) are described below.

Molecules are shown by their SMILES. The source made the active and inactive calls.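 Rule for the calls: active = inhibition of 30% or more at any tested concentration; inactive = the rest.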

What is called IC50 is the concentration that gives 50% inhibition.

The target of the first experiment is M18 aspartyl aminopeptidase (Plasmodium falciparum 3D7). Description: PfM18AAP aminopeptidase inhibitors, dose response, biochemical, QFRET, H-Glu-NHMec substrate, set 1 (AID 602222). The settings on record: recombinant PfM18AAP, H-Glu-NHMec fluorogenic substrate cleavage. In short, it runs like this:
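Test system: PFM18AAP, purified recombinant M18 aspartyl aminopeptidase of Plasmodium falciparum / Input: PFM18AAP enzyme at 5 µg/mL final / Buffer or medium: Cobalt-containing Tris-HCl buffer, pH 7.5 / Also added: H-Glu-NHMec substrate, 0.1 mM final / Doses: 10 concentrations, 1:2 steps, top 100 µM / Incubation: 90 min reaction at room temperature / Technique: NHMec release measured fluorometrically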
In the case of `Oc1ccc(-c2csc(Nc3ncccn3)n2)cc1O`, the concentration for half-maximal inhibition (IC50) was 6.43 µM.
With `CCc1ccc(NC(=O)Cc2nc(-c3ccc(O)c(O)c3)cs2)cc1`, the IC50 is 16.6 µM.
The same measure, in the same setting: the same measure for `Oc1ccc(CCNc2c3ccccc3nc3ccccc23)cc1O`: 4.3 µM; for `Oc1ccc(CCNc2ccnc3ccccc23)cc1O`: 7.33 µM.
With `CN1CCN(CCc2ccc(O)c(O)c2)CC1`, the half-inhibitory concentration (IC50) was 27.1 µM.
As for `CN1CCN(CCCc2ccc(O)c(O)c2)CC1`, the concentration for half-maximal inhibition (IC50) is 13.3 µM.
With `Oc1ccc(-c2csc(NC3CCCC3)n2)cc1O`, the concentration for half-maximal inhibition (IC50) is 13.1 µM.
On to `CN1CCN(c2nc(-c3ccc(O)c(O)c3)cs2)CC1`, for which the half-inhibitory concentration (IC50) is 9.37 µM.

Still in this experiment, the particulars now being: recombinant PfM18AAP, H-Glu-NHMec fluorogenic substrate cleavage; at 100 µM (top of the series).
Take `COc1ccc(CCCN2CCN(C)CC2)cc1OC`: the inhibition entry is “inactive”.
Turning to `COc1ccc(CCNC(c2ccccc2)c2ccccc2)cc1OC`, the inhibition entry was “inactive”.
